According to ChEMBL document CHEMBL4049422, “Discovery of Novel Indazole Derivatives as Orally Available β3-Adrenergic Receptor Agonists Lacking Off-Target-Based Cardiovascular Side Effects” (J Med Chem, 2017):

Tests used:
Rattus norvegicus [1] = assay: Cardiotoxicity in Sprague-Dawley rat assessed as decrease in heart beat rate at 3 mg/kg, iv after 30 mins (reference value: 4.5 +/- 0.8%); assay type: toxicity, organism-based; parameters: scale not given: the % may be the effect or the level left; settings: in vivo, 0.5 h
Rattus norvegicus [2] = assay: Cardiotoxicity in Sprague-Dawley rat assessed as increase in heart beat rate at 3 mg/kg, iv after 30 mins (reference value: 1.8 +/- 0.9%); assay type: toxicity, organism-based; settings: in vivo, 0.5 h
[3] = target: T1, Alpha-1A adrenergic receptor (Homo sapiens, UniProt P35348); assay: Agonist activity at recombinant human alpha1A adrenergic receptor expressed in HEK293 cells assessed as intercellular Ca mobilization by Fura-2AM dye-based fluorescence assay; assay type: cell-based
T1 sequence (P35348 whole entry): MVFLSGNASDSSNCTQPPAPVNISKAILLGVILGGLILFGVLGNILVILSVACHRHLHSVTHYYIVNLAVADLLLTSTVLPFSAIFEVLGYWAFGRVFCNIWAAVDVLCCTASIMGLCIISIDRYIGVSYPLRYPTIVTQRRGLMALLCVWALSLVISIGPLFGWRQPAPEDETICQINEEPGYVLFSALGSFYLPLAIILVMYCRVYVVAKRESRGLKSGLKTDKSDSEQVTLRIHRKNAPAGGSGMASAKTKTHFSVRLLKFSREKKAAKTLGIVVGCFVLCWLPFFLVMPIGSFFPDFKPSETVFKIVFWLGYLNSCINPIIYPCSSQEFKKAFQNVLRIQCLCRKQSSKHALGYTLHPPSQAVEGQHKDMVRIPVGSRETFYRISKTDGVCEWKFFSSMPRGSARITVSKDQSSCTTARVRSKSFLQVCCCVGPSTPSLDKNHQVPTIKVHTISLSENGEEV

[4] = target: Adrenoceptor beta 3 (Callithrix jacchus) (UniProt F6XZF4); assay: Agonist activity at beta3 adrenergic receptor in marmoset urinary bladder smooth muscle strips assessed as induction of KCl-precontracted muscle relaxation treated every 20 mins
[5] = target: T1, Alpha-1A adrenergic receptor; assay: Intrinsic activity at recombinant human alpha1A adrenergic receptor expressed in HEK293 cells assessed as intercellular Ca mobilization by Fura-2AM dye-based fluorescence assay relative to norepinephrine; assay type: cell-based; settings: read-out: Intrinsic activity
[6] = Intrinsic clearance in human liver microsomes at 1 uM in presence of NADPH by LC-MS/MS analysis; assay type: ADME, microsome
Outline: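 Pooled mixed-gender human liver microsomes (0.5 mg/mL) in 100 mM potassium phosphate pH 7.4 with NADPH-regenerating mix plus UDP-GA, test compound 1 µM, 15 min at 37 °C. Acetonitrile stop, LC-MS/MS. k from the remaining fraction. CLint,u is scaled with 48.8 mg protein/g liver and 25.7 g liver/kg, and corrected by fu from equilibrium dialysis (1 µM, 0.5 mg/mL, 6 h, 37 °C).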

CYP2C8 = target: T2, CYP2C8 (Homo sapiens, UniProt P10632); assay: Inhibition of CYP2C8 (unknown origin) at 10 uM relative to control; assay type: ADME
T2 sequence (P10632 whole entry): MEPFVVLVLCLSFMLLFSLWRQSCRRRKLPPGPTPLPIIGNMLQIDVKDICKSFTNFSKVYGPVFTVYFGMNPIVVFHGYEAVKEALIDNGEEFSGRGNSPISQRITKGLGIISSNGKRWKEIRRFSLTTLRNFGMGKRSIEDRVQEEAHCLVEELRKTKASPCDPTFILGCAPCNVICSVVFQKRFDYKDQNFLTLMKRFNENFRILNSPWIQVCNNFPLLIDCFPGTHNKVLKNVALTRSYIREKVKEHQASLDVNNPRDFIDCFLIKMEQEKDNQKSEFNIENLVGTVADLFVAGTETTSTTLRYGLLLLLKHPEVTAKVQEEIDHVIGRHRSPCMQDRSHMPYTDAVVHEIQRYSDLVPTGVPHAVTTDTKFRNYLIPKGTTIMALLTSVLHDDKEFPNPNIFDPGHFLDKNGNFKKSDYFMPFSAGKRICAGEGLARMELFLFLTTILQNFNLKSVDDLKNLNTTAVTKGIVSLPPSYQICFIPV

Rattus norvegicus [7] = assay: Cardiotoxicity in Sprague-Dawley rat assessed as increase in mean blood pressure at 3 mg/kg, iv after 30 mins (reference value: 1 +/- 0.5%); assay type: toxicity, organism-based; settings: in vivo, 0.5 h
[8] = target: Beta-3 adrenergic receptor (Homo sapiens, UniProt P13945); assay: Agonist activity at recombinant human beta3 adrenergic receptor expressed in CHO cells assessed as accumulation of cyclic AMP after 30 mins; assay type: cell-based
[9] = target: T3, Alpha-1D adrenergic receptor (Homo sapiens, UniProt P25100); assay: Agonist activity at recombinant human alpha1D adrenergic receptor expressed in HEK293 cells after 6 hrs by NFAT-luciferase reporter gene assay; assay type: cell-based
T3 sequence (P25100 whole entry): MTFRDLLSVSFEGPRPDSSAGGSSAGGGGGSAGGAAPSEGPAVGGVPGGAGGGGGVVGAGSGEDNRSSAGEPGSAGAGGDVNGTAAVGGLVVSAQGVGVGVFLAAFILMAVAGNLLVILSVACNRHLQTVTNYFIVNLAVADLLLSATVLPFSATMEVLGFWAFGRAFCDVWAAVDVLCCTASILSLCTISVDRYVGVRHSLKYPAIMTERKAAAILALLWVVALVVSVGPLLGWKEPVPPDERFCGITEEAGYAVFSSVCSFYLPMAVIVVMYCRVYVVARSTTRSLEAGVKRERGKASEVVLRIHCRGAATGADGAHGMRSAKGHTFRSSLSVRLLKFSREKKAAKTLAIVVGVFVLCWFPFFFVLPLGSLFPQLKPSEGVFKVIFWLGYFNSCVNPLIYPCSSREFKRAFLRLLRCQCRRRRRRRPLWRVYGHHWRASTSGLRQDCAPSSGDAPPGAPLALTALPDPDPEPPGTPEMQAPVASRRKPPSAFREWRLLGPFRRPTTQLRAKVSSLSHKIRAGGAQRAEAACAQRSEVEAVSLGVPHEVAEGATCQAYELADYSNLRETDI

CYP2D6 = CYP2D6 (Homo sapiens, UniProt P10635); assay: Inhibition of CYP2D6 (unknown origin) at 10 uM relative to control; assay type: ADME
[10] = Intrinsic clearance in Sprague-Dawley rat liver microsomes at 0.5 uM in presence of NADPH by LC-MS/MS analysis; assay type: ADME, microsome
Outline: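 Pooled male Sprague-Dawley rat liver microsomes (0.5 mg/mL final) in 100 mM Tris-HCl pH 7.4 with NADPH-regenerating mix plus UDP-GA, test compound 0.5 µM, 20 min at 37 °C. Acetonitrile stop, LC-MS/MS. CLint,u is scaled with 44.8 mg protein/g liver and 40.0 g liver/kg, and corrected by fu from ultracentrifugation (160,000g, 16 h, 37 °C).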

CYP3A4 = CYP3A4 (Homo sapiens, UniProt P08684); assay: Inhibition of CYP3A4 (unknown origin) at 10 uM relative to control; assay type: ADME
[11] = Membrane permeability in MDCK cells at 50 uM after 60 mins by LC-MS/MS analysis; assay type: ADME, cell-based, Canis lupus familiaris; settings: dog, read-out: permeability

Chain of CYP3A4 (P08684 whole entry): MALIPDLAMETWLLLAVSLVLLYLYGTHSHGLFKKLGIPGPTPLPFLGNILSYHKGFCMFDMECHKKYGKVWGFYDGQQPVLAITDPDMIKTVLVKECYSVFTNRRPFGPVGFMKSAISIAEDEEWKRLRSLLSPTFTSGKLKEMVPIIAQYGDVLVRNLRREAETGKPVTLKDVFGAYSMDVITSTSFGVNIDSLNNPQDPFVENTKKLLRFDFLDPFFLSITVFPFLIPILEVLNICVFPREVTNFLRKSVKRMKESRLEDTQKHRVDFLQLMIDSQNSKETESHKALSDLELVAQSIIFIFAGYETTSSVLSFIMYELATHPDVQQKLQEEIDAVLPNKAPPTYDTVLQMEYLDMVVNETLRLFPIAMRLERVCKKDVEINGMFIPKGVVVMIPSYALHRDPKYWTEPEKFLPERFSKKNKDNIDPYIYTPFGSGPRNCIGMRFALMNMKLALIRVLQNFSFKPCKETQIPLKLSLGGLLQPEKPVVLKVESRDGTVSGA
Chain of Adrenoceptor beta 3 (Callithrix jacchus) (F6XZF4 as listed by the source): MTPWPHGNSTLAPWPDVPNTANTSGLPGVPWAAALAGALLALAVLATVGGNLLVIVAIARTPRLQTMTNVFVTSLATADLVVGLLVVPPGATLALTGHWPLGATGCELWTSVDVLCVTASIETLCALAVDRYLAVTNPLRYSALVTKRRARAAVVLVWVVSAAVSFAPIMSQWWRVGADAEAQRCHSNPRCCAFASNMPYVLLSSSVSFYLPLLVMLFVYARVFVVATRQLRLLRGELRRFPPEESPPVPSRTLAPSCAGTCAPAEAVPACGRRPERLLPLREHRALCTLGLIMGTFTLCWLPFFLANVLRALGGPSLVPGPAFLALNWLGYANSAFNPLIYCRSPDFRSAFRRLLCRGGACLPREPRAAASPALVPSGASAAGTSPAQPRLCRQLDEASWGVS
Chain of Beta-3 adrenergic receptor (P13945 whole entry): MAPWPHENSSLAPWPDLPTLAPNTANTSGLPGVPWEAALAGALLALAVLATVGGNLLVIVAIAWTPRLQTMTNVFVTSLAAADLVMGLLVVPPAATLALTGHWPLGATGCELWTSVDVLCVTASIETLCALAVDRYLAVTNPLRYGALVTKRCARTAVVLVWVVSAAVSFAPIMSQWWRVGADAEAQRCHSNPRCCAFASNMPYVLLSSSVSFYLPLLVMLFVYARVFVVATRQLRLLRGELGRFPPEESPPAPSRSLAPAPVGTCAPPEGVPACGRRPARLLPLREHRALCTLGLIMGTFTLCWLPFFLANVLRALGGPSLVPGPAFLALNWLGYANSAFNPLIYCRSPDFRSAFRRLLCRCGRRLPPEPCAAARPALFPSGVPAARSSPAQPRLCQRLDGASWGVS
Chain of CYP2D6 (P10635 whole entry): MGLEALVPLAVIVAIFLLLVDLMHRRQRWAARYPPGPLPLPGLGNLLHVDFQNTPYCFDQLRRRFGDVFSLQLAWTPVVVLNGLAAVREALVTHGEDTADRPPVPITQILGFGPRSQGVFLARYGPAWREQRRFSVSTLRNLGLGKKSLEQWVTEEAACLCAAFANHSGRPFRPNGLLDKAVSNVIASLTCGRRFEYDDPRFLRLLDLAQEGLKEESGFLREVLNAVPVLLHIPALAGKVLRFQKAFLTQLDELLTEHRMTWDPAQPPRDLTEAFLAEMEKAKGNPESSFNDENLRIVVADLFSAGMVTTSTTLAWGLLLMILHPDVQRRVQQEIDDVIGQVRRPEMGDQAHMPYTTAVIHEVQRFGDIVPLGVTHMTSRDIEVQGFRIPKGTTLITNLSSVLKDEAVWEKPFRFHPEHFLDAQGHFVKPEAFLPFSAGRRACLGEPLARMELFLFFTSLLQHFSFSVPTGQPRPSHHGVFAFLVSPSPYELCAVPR

EC50 [3]: > 10 µM | Activity [4]: Dose-dependent effect | Emax [5]: 0% | CLint scaled at 1 µM [6]: 57 mL/min/kg | inhibition at 10 µM (CYP2C8): < 34% | EC50 [8]: 0.018 µM | EC50 [9]: > 10 µM | inhibition at 10 µM (CYP2D6): < 34% | CLint scaled at 0.5 µM [10]: 52 mL/min/kg | inhibition at 10 µM (CYP3A4): < 34% | Papp at 1 h, 50 µM [11]: 5 ×10⁻⁶ cm/s
Structure (SMILES): Cc1n[nH]c2cc(OCCNC[C@H](O)c3cccc(NS(=O)(=O)C4CCC4)c3)ccc12
Activity (Rattus norvegicus [1]): 0.9% | Activity (Rattus norvegicus [2]): 5.8% | Activity (Rattus norvegicus [7]): 2%
